Assay results reported in ChEMBL document CHEMBL4393735, “Molecular modelling, synthesis, and biological evaluations of a 3,5-disubstituted isoxazole fatty acid analogue as a PPARα-selective agonist” (Bioorg Med Chem, 2019).
Active and inactive are the calls of the source. The rule behind the calls is not given here.

Legend:
Format in all cases: cell-based
[1] = biological target: T1, Retinoic acid receptor RXR-alpha (Homo sapiens) (UniProt P19793); experiment: Agonist activity at full length human FLAG-tagged GAL4-DBD fused RXRalpha LBD (202 to 462 residues) expressed in COS1 cells at 25 to 50 uM measured after 18 hrs by dual luciferase reporter gene assay
T1 sequence (whole entry): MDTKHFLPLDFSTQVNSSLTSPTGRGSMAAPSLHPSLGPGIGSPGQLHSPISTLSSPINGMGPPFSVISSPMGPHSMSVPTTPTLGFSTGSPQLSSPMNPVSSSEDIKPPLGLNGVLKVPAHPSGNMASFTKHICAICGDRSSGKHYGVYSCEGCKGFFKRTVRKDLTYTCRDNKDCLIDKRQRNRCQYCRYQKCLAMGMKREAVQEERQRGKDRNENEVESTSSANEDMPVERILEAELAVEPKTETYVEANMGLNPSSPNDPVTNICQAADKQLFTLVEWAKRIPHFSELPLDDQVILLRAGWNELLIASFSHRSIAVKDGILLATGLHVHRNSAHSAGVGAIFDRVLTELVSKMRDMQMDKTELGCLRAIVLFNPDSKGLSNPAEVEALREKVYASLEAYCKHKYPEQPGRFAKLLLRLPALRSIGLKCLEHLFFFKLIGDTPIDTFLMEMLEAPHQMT
In short: (§1)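 COS-1 cells were transfected using Lipofectamine 2000 with GAL4-DBD–human NR-LBD plasmid, a 5×UAS-SV40 firefly luciferase reporter and pRL-CMV. After 6 h, cells were treated with 0, 25 or 50 μM in 0.1% DMSO (final) for 18 h. Firefly signal was normalized to Renilla, then to DMSO control and GAL4-only. Three biological replicates in quadruplicate, mean ± SEM, two-way ANOVA with Bonferroni.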

COS-1 = experiment: Cytotoxicity against African green monkey COS1 cells assessed as reduction in cell viability at 10^-3 M by LDH release assay relative to control; details: chlorocebus aethiops, cos-1, 1000 µM
In short: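 COS-1 cells were treated across the same concentration series as the GAL4 dose-response runs. Cytotoxicity was measured as LDH released into medium (absorbance 492/750 nm) and by XTT viability assay (absorbance 450/690 nm). Results expressed relative to control.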

[2] = biological target: T2, Oxysterols receptor LXR-alpha (Homo sapiens) (UniProt Q13133); experiment: Agonist activity at full length human GAL4-DBD fused LXRalpha LBD (164 to 447 residues) expressed in COS1 cells at 25 to 50 uM measured after 18 hrs by dual luciferase reporter gene assay; in short: as §1
T2 sequence (whole entry): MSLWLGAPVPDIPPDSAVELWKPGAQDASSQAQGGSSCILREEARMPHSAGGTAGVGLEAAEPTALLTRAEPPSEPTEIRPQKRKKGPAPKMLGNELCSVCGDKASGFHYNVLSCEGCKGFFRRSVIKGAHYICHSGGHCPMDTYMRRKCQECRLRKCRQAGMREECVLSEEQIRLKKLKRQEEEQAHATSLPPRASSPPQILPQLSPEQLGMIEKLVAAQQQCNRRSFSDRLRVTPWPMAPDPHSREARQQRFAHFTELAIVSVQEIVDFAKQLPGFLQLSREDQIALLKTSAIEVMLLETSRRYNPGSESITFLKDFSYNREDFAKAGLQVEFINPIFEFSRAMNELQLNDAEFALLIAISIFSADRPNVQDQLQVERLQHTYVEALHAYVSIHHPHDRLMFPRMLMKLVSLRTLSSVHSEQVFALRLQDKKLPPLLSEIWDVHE

[3] = biological target: T3, Peroxisome proliferator-activated receptor alpha (Homo sapiens) (UniProt Q07869); experiment: Agonist activity at full length human FLAG-tagged GAL4-DBD fused PPARalpha LBD (168 to 468 residues) expressed in COS1 cells transfected with hRXRalpha and hCPT1A-driven reporter assessed as increase in CPT1A mRNA level at 50 uM measured after 18 hrs by dual luciferase reporter gene assay
T3 sequence (whole entry): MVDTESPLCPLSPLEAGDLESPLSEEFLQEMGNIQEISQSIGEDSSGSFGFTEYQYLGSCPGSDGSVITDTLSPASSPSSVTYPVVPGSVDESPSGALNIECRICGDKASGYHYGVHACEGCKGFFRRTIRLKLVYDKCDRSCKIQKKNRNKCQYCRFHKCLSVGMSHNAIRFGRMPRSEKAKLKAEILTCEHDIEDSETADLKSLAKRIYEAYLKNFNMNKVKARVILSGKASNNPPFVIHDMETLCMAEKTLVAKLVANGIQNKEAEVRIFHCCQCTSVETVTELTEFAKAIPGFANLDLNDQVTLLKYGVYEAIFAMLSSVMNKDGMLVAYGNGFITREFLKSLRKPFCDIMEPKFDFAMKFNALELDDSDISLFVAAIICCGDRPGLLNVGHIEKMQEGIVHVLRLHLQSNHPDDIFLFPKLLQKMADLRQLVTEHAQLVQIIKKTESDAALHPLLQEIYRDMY
In short: (§2)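 COS-1 cells were transfected with full-length human PPARα (or PPARγ) plus RXRα expression plasmids, with a wild-type or PPRE-mutated CPT1A-intronic (or PLIN1) luciferase reporter and pRL-CMV. Cells were treated with 50 μM in 0.1% DMSO (final) for 18 h. Dual-luciferase read-out normalized to DMSO control. Three biological replicates in quadruplicate, mean ± SEM.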

[4] = biological target: T4, Peroxisome proliferator-activated receptor gamma (Homo sapiens) (UniProt P37231); experiment: Agonist activity at full length human FLAG-tagged GAL4-DBD fused PPARgamma LBD (205 to 505 residues) expressed in COS1 cells transfected with hRXRalpha and hPLIN1-driven reporter assessed as PLIN1 mRNA level at 50 uM measured after 18 hrs by dual luciferase reporter gene assay; in short: as §2
T4 sequence (whole entry): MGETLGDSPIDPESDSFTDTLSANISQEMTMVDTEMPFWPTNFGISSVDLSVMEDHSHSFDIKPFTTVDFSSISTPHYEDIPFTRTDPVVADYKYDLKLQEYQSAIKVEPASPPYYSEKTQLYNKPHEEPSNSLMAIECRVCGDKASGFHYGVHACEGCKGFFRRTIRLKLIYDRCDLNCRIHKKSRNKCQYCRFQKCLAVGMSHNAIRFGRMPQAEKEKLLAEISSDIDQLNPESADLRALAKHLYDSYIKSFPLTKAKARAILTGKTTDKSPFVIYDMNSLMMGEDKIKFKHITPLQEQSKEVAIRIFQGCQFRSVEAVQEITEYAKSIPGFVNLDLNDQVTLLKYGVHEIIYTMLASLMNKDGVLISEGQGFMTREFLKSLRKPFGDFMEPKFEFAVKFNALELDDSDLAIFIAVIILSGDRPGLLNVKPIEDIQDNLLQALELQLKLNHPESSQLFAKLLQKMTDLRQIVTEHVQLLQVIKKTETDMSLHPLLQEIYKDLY

Activity [1]: inactive
Activity [2]: inactive
Activity [3]: Active
Activity [4]: inactive
Structure (SMILES): CCCCCCCc1cc(CCCCCC(=O)O)no1
Activity (COS-1): 60%
